Measured values from ChEMBL document CHEMBL2311304, “Design, synthesis and in vitro and in vivo antitumor activities of novel bivalent β-carbolines” (Eur J Med Chem, 2013).

Columns and labels:
B16 = test: Antitumor activity in mouse B16 melanoma cell lines cells inoculated mouse assessed as tumor inhibition rate at one fifth of LD50 concentration once a day for consecutive 7 days by ip; format: functional; parameters: scale not given: the % may be the effect or the level left
How it was run: (§1)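 Each tumour line was first grown in mice for 7 days, then harvested. Viable cells (2 × 10^6 per mouse) were injected s.c. into the armpit. Dosing began 24 h later: i.p., about one fifth of LD50, daily for 7 days, 10 female mice per group. […] Body weight was recorded every 3 days. Tumours were excised and weighed on day 21 to give inhibition rate.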

SK-OV-3 = test: Cytotoxicity against human ovary adenocarcinoma SKOV3 cells assessed as reduction in optical density by MTT assay; format: functional, cell-based; details: SK-OV-3, Female gonad
How it was run: (§2)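 Cells were cultured in RPMI-1640 with 10% (v/v) fetal calf serum, 100 µg ml-1 penicillin and 100 µg ml-1 streptomycin at 37 °C in humidified 5% CO2. Compounds were dissolved in DMSO, with final DMSO at 2% (v/v) or lower. MTT staining was used, with three replicate wells per point. IC50 is the concentration giving a 50% drop in optical density versus untreated cells.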

KB = test: Cytotoxicity against human epidermoid carcinoma of the nasopharynx KB cells assessed as reduction in optical density by MTT assay; format: functional, cell-based; how it was run: as §2
Mus musculus [1] = test: Toxicity in C57BL/6 mouse assessed as liver damage at 1 to 500 mg/kg, ip for 14 days; format: organism-based; parameters: dose 1-500 mg/kg, route intraperitoneal; details: in vivo, 336 h
How it was run: (§3)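 Healthy C57BL/6 mice (9–12 weeks, 18–22 g) were fasted overnight with free access to water. Each received a single i.p. dose of 1.0–500 mg kg-1 in 0.5% CMC-Na, 10 mice per group (5 male, 5 female). Mice were watched continuously for 2 h, intermittently to 24 h, then occasionally to 14 days for tremor, twitch, jumping and supination. At day 14 they were killed and heart, liver and kidneys were examined macroscopically.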

Mus musculus [2] = test: Toxicity in C57BL/6 mouse assessed as kidney damage at 1 to 500 mg/kg, ip for 14 days; format: organism-based; parameters: dose 1-500 mg/kg, route intraperitoneal; details: in vivo, 336 h; how it was run: as §3
Mus musculus [3] = test: Neurotoxicity in C57BL/6 mouse at 1 to 500 mg/kg, ip for 14 days; format: toxicity, organism-based; parameters: dose 1-500 mg/kg, route intraperitoneal; details: in vivo, 336 h; how it was run: as §3
769-P = test: Cytotoxicity against human renal carcinoma 769-P cells assessed as reduction in optical density by MTT assay; format: functional, cell-based; how it was run: as §2
CT26 = test: Antitumor activity in mouse CT26 colon cancer cells inoculated mouse assessed as tumor inhibition rate at one fifth of LD50 concentration once a day for consecutive 7 days by ip; format: functional; parameters: scale not given: the % may be the effect or the level left; how it was run: as §1
Mus musculus [4] = test: Toxicity in C57BL/6 mouse assessed as maximum weight loss at 40 mg/kg, ip; format: organism-based; parameters: dose 40 mg/kg, route intraperitoneal; details: in vivo
How it was run: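 Tumor-bearing mice, 10 females per group, were inoculated s.c. in the armpit with 2 × 10^6 viable tumor cells. Compound was given i.p. once daily for 7 consecutive days, starting 24 h after inoculation. […] Body weight was recorded every 3 days until sacrifice on day 21.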

[5] = Antitumor activity in mouse Lewis lung cancer cells inoculated mouse assessed as tumor inhibition rate at one fifth of LD50 concentration once a day for consecutive 7 days by ip; format: functional, Cancer cell lines; parameters: scale not given: the % may be the effect or the level left; how it was run: as §1
[6] = Antitumor activity in mouse Sarcoma 180 cells inoculated mouse assessed as tumor inhibition rate at one fifth of LD50 concentration once a day for consecutive 7 days by ip; format: functional; parameters: scale not given: the % may be the effect or the level left; how it was run: as §1
H22 = test: Antitumor activity in mouse H22 liver cancer cells inoculated mouse assessed as tumor inhibition rate at one fifth of LD50 concentration once a day for consecutive 7 days by ip; format: functional; parameters: scale not given: the % may be the effect or the level left; how it was run: as §1
BGC-823 = test: Cytotoxicity against human gastric carcinoma BGC823 cells assessed as reduction in optical density by MTT assay; format: functional, cell-based; how it was run: as §2
Mus musculus [7] = test: Toxicity in C57BL/6 mouse assessed as heart damage at 1 to 500 mg/kg, ip for 14 days; format: organism-based; parameters: dose 1-500 mg/kg, route intraperitoneal; details: in vivo, 336 h; how it was run: as §3
A-375 = test: Cytotoxicity against human malignant melanoma A375 cells assessed as reduction in optical density by MTT assay; format: functional, cell-based; how it was run: as §2

Structure (SMILES)	Activity (B16) [%]	IC50 (SK-OV-3) [µM]	IC50 (KB) [µM]	Activity (Mus musculus [1])	Activity (Mus musculus [2])	Activity (Mus musculus [3])	IC50 (769-P) [µM]	Activity (CT26) [%]	Activity (Mus musculus [4]) [%]	Activity [5] [%]	Activity [6] [%]	Activity (H22) [%]	IC50 (BGC-823) [µM]	Activity (Mus musculus [7])	IC50 (A-375) [µM]
Cc1nccc2c3ccc(OC(C)C)cc3n(CCCCCCn3c4cc(OC(C)C)ccc4c4ccnc(C)c43)c12	20.5	17.1	19.8	Non-toxic	Non-toxic	Non-toxic	95.4	51.2	10.2	49.6	40.6	39.7	194	Non-toxic	18.5
CC(C)c1nccc2c3ccccc3n(CCCCCCCCCCn3c4ccccc4c4ccnc(C(C)C)c43)c12		> 200	> 200				4.6						> 200		19.6
CC(C)c1nccc2c3ccccc3n(CCCCCCn3c4ccccc4c4ccnc(C(C)C)c43)c12		31.8	> 200				18.5						> 200		53.5
CCOC(=O)c1cc2c3ccccc3n(CCCCCCn3c4ccccc4c4cc(C(=O)OCC)nc(C)c43)c2c(C)n1		> 200	> 200				> 200						> 200		> 200
c1ccc2c(c1)c1ccncc1n2CCCCn1c2ccccc2c2ccncc21		> 200	> 200	Non-toxic	Non-toxic	Non-toxic		39.7	14.5	34.2			59.7	Non-toxic	> 200
Cc1nccc2c3ccccc3n(CCCCCCCCn3c4ccccc4c4ccnc(C)c43)c12		> 200	> 200				> 200						> 200		> 200
c1ccc2c(c1)c1ccnc(-c3ccsc3)c1n2CCCCCCCCn1c2ccccc2c2ccnc(-c3ccsc3)c21		> 200	> 200				> 200						> 200		32.1
COc1cc(-c2nccc3c4ccccc4n(CCCCCCCn4c5ccccc5c5ccnc(-c6cc(OC)c(OC)c(OC)c6)c54)c23)cc(OC)c1OC		> 200	7.6				3.3						> 200		4
COc1ccc2c3ccnc(C)c3n(CCCCCCn3c4cc(OC)ccc4c4ccnc(C)c43)c2c1		11.7	155				> 200						> 200		35.3
Cc1nccc2c3ccccc3n(CCCCCn3c4ccccc4c4ccnc(C)c43)c12		18.8	> 200				> 200						> 200		> 200
CCOC(=O)c1cc2c3ccccc3n(CCCCCCn3c4ccccc4c4cc(C(=O)OCC)nc(-c5cc(OC)c(OC)c(OC)c5)c43)c2c(-c2cc(OC)c(OC)c(OC)c2)n1		> 200	> 200				> 200						> 200		> 200
c1cncc(-c2nccc3c4ccccc4n(CCCCn4c5ccccc5c5ccnc(-c6cccnc6)c54)c23)c1		36.8	> 200				> 200						> 200		85.3
CCOC(=O)c1cc2c3ccccc3n(CCCCCn3c4ccccc4c4cc(C(=O)OCC)nc(-c5cccnc5)c43)c2c(-c2cccnc2)n1		> 200	15.7				132						24.1		13
c1ccc2c(c1)c1ccncc1n2CCCCCCCCn1c2ccccc2c2ccncc21		33.5	> 200				> 200						> 200		> 200
c1ccc2c(c1)c1ccncc1n2CCCCCCCn1c2ccccc2c2ccncc21		> 200	> 200				53						> 200		> 200
Cc1nccc2c3ccccc3n(CCCCCCCCCn3c4ccccc4c4ccnc(C)c43)c12		61.9	> 200				> 200						> 200		57.2
